Where “and” joins values, the source holds several entries; their conditions need not be identical. Equal values may be shown once.
Key:
[1] = Glucuronidation by human hepatic microsomes; type: in vitro ADME; conditions: 60 min, 50 μg of human liver proteins, 0.25 mM substrate, 3 mM UDP-GlcUA
Method in brief: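 Microsomes from individual human livers (10 donors), a pooled liver sample and hepatosomes, or from intestines (13 donors). Substrate dried from ethanol, redissolved in DMSO and sonicated. Incubated 37 °C, 60 min; ethanol stop, centrifuged. Glucuronides measured by reversed-phase HPLC-UV; nmol/mg/min, median and range.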

UGT1A7 = biological target: T1, UGT1A7 (Homo sapiens, UniProt Q9HAW7); assay: Steady state kinetics of glucuronidation by recombinant UGT1A7; type: in vitro ADME
T1 sequence (Q9HAW7 26-530): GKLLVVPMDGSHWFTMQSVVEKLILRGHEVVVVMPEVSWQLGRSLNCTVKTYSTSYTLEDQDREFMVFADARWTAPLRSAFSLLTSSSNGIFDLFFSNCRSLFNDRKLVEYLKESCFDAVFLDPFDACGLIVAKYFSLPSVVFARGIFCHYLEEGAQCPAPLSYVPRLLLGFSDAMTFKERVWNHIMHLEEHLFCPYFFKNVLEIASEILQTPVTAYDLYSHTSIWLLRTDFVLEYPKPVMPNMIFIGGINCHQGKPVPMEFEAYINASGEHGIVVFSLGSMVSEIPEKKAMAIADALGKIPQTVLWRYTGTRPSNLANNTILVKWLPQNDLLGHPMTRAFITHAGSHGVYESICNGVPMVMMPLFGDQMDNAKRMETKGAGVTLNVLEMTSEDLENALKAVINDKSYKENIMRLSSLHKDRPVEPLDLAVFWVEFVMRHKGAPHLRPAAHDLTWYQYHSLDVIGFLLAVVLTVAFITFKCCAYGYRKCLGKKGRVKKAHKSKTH

UGT1A9 = biological target: T2, UGT1A9 (Homo sapiens, UniProt O60656); assay: Steady state kinetics of glucuronidation by recombinant UGT1A9; type: in vitro ADME
T2 sequence (O60656 26-530): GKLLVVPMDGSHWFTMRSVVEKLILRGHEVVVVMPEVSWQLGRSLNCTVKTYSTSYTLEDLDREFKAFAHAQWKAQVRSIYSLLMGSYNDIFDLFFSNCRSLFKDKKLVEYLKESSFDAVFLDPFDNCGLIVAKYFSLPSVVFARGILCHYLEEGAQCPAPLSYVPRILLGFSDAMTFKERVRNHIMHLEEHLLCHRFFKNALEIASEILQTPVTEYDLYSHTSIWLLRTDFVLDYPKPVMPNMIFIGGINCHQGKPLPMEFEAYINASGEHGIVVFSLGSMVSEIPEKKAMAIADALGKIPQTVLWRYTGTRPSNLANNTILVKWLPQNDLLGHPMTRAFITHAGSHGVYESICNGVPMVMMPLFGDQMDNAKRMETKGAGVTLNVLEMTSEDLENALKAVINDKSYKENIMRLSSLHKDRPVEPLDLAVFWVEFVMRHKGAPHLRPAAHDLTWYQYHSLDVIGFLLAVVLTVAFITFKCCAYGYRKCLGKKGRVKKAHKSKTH

UGT1A10 = biological target: T3, UGT1A10 (Homo sapiens, UniProt Q9HAW8); assay: Steady state kinetics of glucuronidation by recombinant UGT1A10; type: in vitro ADME
T3 sequence (Q9HAW8 26-530): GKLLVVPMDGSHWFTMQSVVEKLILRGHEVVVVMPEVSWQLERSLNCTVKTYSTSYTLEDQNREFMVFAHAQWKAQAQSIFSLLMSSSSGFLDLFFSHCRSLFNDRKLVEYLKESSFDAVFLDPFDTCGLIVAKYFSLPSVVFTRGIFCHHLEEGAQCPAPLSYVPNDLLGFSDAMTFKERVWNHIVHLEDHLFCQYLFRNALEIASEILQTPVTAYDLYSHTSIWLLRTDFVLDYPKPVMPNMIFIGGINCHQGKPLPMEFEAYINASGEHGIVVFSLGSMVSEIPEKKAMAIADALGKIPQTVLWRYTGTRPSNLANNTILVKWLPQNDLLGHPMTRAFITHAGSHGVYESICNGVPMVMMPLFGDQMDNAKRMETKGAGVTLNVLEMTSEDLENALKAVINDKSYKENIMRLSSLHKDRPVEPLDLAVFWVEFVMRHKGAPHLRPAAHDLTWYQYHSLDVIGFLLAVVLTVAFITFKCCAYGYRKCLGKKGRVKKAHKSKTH

tubulin = conditions: cited from earlier work

For `COc1cc(/C=C/c2cc([N+](=O)[O-])c(O)c([N+](=O)[O-])c2)cc(OC)c1` [DNR-1, (E)-4-(3,5-dimethoxystyryl)-2,6-dinitrophenol], the “metabolism with human liver microsomes” value [1] was “not metabolized”.

In the case of `COc1ccc(/C=C(/C(=O)O)c2cc(OC)c(OC)c(OC)c2)cc1O` [NI-12a, (E)-3-(3-hydroxy-4-methoxyphenyl)-2-(3,4,5-trimethoxyphenyl)acrylic acid], the NI-12a-COO-gluc formation (UGT1A7; COO-glucuronide) is reported as “not produced”, the kinetic model (UGT1A7; NI-12a-O-gluc formation) is reported as “uncompetitive substrate inhibition and USI” and the Ks (UGT1A7; NI-12a-O-gluc formation, USI model) is reported as 242 ± 133 µM. The NI-12a-COO-gluc formation (UGT1A9; COO-glucuronide) was “not produced”, the Vmax (UGT1A9; NI-12a glucuronidation) was 8.3 nm/mg protein/min and the “catalytic efficiency, ratio Vmax/Km” value (UGT1A9; NI-12a glucuronidation) was 35 µL/min/mg. For the same compound, the Vmax (UGT1A9; NI-12a-O-gluc formation) was 8.3 nmol/mg/min and 8.3 ± 0.52 nmol/mg/min, the kinetic model (UGT1A9; NI-12a-O-gluc formation) was “Michaelis–Menten and M–M” and the NI-12a-COO-gluc formation (UGT1A10; COO-glucuronide) was “not produced”. The kinetic model (UGT1A10; NI-12a-O-gluc formation) was “Michaelis–Menten and M–M” and the antitubulin activity (tubulin) was “effective antitubilin agent”.

For `COc1ccc(C=Cc2cc(OC)cc(OC)c2/C=N/O)cc1` [NI-ST-05, (E)-2,4-dimethoxy-6-(4-methoxystyryl)benzaldehyde oxime], the “NI-ST-05–N–O-gluc formation” value (UGT1A7; N–O-glucuronide) was “not produced”, the kinetic model (UGT1A9; NI-ST-05–N–O-gluc formation) was “did not fit any of the kinetic models tested” and the Km at 60 min (UGT1A9; human, pH 7.4) was < 5 µM. For the same compound, the Vmax (UGT1A10; C=N–O-glucuronidation of NI-ST-05) was 0.65 nm/mg protein/min, the Vmax (UGT1A10; NI-ST-05–N–O-gluc formation) was 0.65 ± 0.017 nmol/mg/min and the kinetic model (UGT1A10; NI-ST-05–N–O-gluc formation) was “Hill”. For the same compound, the “n (Hill coefficient)” value (UGT1A10; NI-ST-05–N–O-gluc formation) was 3.4.
